Molecular target: Cytochrome P450 2C9 (Homo sapiens, UniProt P11712)
Assay: Inhibition of human CYP2C9 by fluorescence assay
Type: ADME
Conditions: not given
Summary of the method: (§1)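 Recombinant human P450 bactosomes (0.1 mg/mL) in 50 mM phosphate, pH 7.4. Test compound at 0.1-10 μM, preincubated 10 min at 37 °C with fluorogenic substrate: ethoxyresorufin 0.5 μM (1A2), FCA 50 μM (2C9), BMC 10 μM (2C19), MMC 10 μM (2D6).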

Chain of Cytochrome P450 2C9 (P11712 whole entry): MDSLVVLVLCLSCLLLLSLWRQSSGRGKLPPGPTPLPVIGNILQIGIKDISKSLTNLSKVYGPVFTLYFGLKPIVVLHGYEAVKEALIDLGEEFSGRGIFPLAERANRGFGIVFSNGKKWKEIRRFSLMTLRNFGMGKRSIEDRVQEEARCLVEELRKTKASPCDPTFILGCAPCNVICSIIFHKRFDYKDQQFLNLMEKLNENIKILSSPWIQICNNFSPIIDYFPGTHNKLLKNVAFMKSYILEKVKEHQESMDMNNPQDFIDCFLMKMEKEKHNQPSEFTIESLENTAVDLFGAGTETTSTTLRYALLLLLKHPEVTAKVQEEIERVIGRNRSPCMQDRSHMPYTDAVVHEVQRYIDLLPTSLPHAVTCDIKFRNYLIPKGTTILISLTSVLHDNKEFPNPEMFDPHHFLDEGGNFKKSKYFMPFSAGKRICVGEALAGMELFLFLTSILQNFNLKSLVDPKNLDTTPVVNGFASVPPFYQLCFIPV

Structure (SMILES) | IC50 [nM]
Clc1ccc([C@@]2(COC3CCC3)[C@@H]3CNC[C@@H]32)cc1Cl | > 10000
Clc1ccc([C@@]2(COCC3CC3)[C@@H]3CNC[C@@H]32)cc1Cl | > 10000
COC[C@H]1[C@@H]2CNC[C@@]21c1ccc(Cl)c(Cl)c1 (relative stereo) | > 6000

System: not listed separately
Assay: Volume of distribution in rat
Type: ADME, organism-based
Conditions: in vivo

Structure (SMILES) | Vd [L/kg]
COC[C@H]1[C@@H]2CNC[C@@]21c1ccc(Cl)c(Cl)c1 (relative stereo) | 2.9

System: Liver microsomes
Assay: Intrinsic clearance in rat liver microsomes assessed per gram of protein at 0.5 uM after 30 mins by HPLC-MS/MS analysis
Type: ADME, Microsome
Conditions: microsomes, 0.5 h, 0.5 µM
Summary of the method: (§2)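 Compound at 0.5 μM with rat or human liver microsomes (0.5 mg protein/mL), 50 mM phosphate, pH 7.4, 37 °C, started with NADPH. Sampled at 0-30 min, acetonitrile quench, HPLC-MS/MS. CLi from first-order elimination constant, scaled assuming 52.5 mg microsomal protein/g.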

Structure (SMILES) | CL [mL/min/g]
COC[C@H]1[C@@H]2CNC[C@@]21c1ccc(Cl)c(Cl)c1 (relative stereo) | 3.8

Molecular target: Cytochrome P450 2D6 (Homo sapiens, UniProt P10635)
Sequence (P10635 whole entry): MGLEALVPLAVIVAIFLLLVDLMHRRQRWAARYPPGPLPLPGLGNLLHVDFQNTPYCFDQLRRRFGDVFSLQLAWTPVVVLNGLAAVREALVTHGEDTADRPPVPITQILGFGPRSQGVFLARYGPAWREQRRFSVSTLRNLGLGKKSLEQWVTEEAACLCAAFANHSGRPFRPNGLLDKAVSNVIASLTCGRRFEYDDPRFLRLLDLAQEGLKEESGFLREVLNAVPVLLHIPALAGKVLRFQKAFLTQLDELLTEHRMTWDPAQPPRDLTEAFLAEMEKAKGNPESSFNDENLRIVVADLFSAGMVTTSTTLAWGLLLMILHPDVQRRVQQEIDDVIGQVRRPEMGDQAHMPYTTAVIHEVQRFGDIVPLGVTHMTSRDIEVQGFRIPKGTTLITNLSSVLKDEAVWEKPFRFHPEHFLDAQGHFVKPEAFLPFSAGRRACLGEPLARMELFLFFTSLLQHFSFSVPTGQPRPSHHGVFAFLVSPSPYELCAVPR
Assay: Inhibition of human […] by fluorescence assay
Type: ADME
Conditions: not given
Summary of the method: as §1

Structure (SMILES) | IC50 [nM]
Clc1ccc([C@@]2(COC3CCC3)[C@@H]3CNC[C@@H]32)cc1Cl | > 10000
Clc1ccc([C@@]2(COCC3CC3)[C@@H]3CNC[C@@H]32)cc1Cl | 1000
COC[C@H]1[C@@H]2CNC[C@@]21c1ccc(Cl)c(Cl)c1 (relative stereo) | > 6000

System: not listed separately
Assay: Ratio of drug level in brain to blood in rat
Type: ADME, tissue-based
Conditions: read-out: BBR

Structure (SMILES) | Kp
COC[C@H]1[C@@H]2CNC[C@@]21c1ccc(Cl)c(Cl)c1 (relative stereo) | 4

System: not listed separately
Assay: Half life in rat
Type: ADME, organism-based
Conditions: in vivo

Structure (SMILES) | half-life [h]
COC[C@H]1[C@@H]2CNC[C@@]21c1ccc(Cl)c(Cl)c1 (relative stereo) | 2.4

Molecular target: T1, Sodium-dependent dopamine transporter (Homo sapiens, UniProt Q01959)
T1 sequence (Q01959 whole entry): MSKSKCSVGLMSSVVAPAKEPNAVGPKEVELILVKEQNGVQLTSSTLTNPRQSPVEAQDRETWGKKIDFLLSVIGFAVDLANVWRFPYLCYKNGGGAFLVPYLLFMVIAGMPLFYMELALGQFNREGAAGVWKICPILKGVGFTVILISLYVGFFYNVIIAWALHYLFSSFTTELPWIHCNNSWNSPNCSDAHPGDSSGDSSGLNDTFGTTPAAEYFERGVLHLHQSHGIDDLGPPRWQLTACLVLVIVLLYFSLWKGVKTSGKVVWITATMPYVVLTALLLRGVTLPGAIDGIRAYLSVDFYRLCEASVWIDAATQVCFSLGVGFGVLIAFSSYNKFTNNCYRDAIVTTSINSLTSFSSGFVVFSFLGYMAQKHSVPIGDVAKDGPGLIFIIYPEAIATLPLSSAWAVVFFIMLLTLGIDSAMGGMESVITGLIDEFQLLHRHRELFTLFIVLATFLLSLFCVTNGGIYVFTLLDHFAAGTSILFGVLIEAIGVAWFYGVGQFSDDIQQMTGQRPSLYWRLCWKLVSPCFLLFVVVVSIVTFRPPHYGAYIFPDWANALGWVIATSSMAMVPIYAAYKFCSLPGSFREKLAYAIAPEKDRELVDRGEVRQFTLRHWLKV
Assay: Displacement of [N-methyl-3H]WIN-35428 from human recombinant DAT expressed in LLCPK cells by liquid scintillation counting
Type: cell-based
Conditions: not given
Summary of the method: (§3)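 Filtration binding on stably transfected LLCPK cell membranes, 2 h at room temperature. SERT: 0.25 nM [3H]citalopram, about 2.5 μg protein/well, NSB with 10 μM fluoxetine. NET: 1.5 nM [3H]nisoxetine, 4.8 μg/well, NSB with 10 μM desipramine. DAT: 10 nM [3H]WIN-35,428, 9.6 μg/well, NSB with 10 μM GBR-12909. Filter-bound radioactivity counted; 4-parameter fit, pKi by Cheng-Prusoff.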

Structure (SMILES) | Ki [nM]
COC[C@H]1[C@@H]2CNC[C@@]21c1ccc(Cl)c(Cl)c1 (relative stereo) | 85.1

Molecular target: T2, Sodium-dependent serotonin transporter (Homo sapiens, UniProt P31645)
T2 sequence (P31645 whole entry): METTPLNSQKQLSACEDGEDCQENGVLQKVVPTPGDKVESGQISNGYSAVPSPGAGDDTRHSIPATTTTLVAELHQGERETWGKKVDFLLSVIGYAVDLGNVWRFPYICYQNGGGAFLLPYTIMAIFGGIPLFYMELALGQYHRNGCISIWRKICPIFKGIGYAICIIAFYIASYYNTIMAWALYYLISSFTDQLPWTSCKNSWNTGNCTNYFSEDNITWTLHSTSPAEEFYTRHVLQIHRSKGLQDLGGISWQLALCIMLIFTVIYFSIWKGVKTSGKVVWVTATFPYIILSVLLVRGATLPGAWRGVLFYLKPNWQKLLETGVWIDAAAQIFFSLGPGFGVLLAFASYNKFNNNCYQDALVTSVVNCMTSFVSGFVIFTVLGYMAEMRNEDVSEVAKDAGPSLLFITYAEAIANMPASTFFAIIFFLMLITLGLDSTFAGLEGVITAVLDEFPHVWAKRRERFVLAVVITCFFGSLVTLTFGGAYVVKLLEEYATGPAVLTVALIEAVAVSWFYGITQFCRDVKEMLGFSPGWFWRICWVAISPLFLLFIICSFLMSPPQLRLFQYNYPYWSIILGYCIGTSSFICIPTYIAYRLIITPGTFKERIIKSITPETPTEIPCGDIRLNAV
Assay: Displacement of [3H]citalopram from human recombinant SERT expressed in LLCPK cells by liquid scintillation counting
Type: cell-based
Conditions: not given
Summary of the method: as §3

Structure (SMILES) | Ki [nM]
COC[C@H]1[C@@H]2CNC[C@@]21c1ccc(Cl)c(Cl)c1 (relative stereo) | 0.741

Molecular target: Sodium-dependent serotonin transporter (Rattus norvegicus, UniProt P31652)
Sequence (P31652 whole entry): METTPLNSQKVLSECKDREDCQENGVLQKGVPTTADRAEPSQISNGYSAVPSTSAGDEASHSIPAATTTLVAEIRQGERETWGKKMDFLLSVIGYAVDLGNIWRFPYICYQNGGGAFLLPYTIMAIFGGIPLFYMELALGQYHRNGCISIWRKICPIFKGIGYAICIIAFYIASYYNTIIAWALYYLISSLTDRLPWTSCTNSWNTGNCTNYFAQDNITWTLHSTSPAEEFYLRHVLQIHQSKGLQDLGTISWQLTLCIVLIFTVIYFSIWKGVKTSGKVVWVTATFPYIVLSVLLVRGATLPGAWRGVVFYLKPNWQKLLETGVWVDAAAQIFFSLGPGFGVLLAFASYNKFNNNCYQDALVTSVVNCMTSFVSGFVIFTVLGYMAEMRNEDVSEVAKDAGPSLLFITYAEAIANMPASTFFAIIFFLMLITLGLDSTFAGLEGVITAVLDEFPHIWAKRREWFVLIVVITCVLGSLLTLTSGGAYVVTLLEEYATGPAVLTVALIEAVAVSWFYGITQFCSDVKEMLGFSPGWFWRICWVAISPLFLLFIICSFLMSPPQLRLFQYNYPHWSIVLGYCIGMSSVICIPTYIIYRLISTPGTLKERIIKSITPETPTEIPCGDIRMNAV
Assay: Displacement of [3H]citalopram from rat cortex SERT by filtration binding assay
Conditions: not given
Summary of the method: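 Native brain tissue filtration binding, run as for the recombinant transporters. SERT on rat or mouse cortex (20 and 7 μg protein/well respectively). NET on rat hippocampus (40 μg/well). DAT on rat striatum (20 μg/well).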

Structure (SMILES) | Ki [nM]
COC[C@H]1[C@@H]2CNC[C@@]21c1ccc(Cl)c(Cl)c1 (relative stereo) | 1.78

Molecular target: T1, Sodium-dependent dopamine transporter
Assay: Displacement of [3H]WIN-35428 from human recombinant DAT expressed in BacMam virus-transduced cells by scintillation proximity assay
Type: cell-based
Conditions: not given

Structure (SMILES) | Ki [nM]
Clc1ccc([C@@]2(COC3CCC3)[C@@H]3CNC[C@@H]32)cc1Cl | 6.31
Clc1ccc([C@@]2(COCC3CC3)[C@@H]3CNC[C@@H]32)cc1Cl | 10
COC[C@H]1[C@@H]2CNC[C@@]21c1ccc(Cl)c(Cl)c1 (relative stereo) | 56.2

System: not listed separately
Assay: Bioavailability in rat
Type: ADME, organism-based
Conditions: in vivo

Structure (SMILES) | bioavailability [%]
COC[C@H]1[C@@H]2CNC[C@@]21c1ccc(Cl)c(Cl)c1 (relative stereo) | 94

System: Liver microsomes
Assay: Intrinsic clearance in human liver microsomes assessed per gram of protein at 0.5 uM after 30 mins by HPLC-MS/MS analysis
Type: ADME, Microsome
Conditions: microsomes, 0.5 h, 0.5 µM
Summary of the method: as §2

Structure (SMILES) | CL [mL/min/g]
COC[C@H]1[C@@H]2CNC[C@@]21c1ccc(Cl)c(Cl)c1 (relative stereo) | < 0.5

Molecular target: Cytochrome P450 2C19 (Homo sapiens, UniProt P33261)
Sequence (P33261 whole entry): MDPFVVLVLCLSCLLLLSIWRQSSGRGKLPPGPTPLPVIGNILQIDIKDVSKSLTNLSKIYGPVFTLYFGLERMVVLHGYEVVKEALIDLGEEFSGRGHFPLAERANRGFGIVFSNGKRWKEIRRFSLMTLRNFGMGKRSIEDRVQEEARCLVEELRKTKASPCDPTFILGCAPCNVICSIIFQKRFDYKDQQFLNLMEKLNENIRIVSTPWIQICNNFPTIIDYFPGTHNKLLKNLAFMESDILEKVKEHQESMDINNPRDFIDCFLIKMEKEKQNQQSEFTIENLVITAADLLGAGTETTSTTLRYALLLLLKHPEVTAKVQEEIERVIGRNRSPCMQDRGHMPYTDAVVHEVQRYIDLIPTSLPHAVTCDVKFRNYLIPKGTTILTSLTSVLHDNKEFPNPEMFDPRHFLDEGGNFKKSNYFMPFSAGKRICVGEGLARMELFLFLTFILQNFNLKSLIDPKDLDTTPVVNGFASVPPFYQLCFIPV
Assay: Inhibition of human CYP2C19 by fluorescence assay
Type: ADME
Conditions: not given
Summary of the method: as §1

Structure (SMILES) | IC50 [nM]
Clc1ccc([C@@]2(COC3CCC3)[C@@H]3CNC[C@@H]32)cc1Cl | > 10000
Clc1ccc([C@@]2(COCC3CC3)[C@@H]3CNC[C@@H]32)cc1Cl | > 10000
COC[C@H]1[C@@H]2CNC[C@@]21c1ccc(Cl)c(Cl)c1 (relative stereo) | > 6000

Molecular target: T3, Cytochrome P450 1A2 (Homo sapiens, UniProt P05177)
T3 sequence (P05177 whole entry): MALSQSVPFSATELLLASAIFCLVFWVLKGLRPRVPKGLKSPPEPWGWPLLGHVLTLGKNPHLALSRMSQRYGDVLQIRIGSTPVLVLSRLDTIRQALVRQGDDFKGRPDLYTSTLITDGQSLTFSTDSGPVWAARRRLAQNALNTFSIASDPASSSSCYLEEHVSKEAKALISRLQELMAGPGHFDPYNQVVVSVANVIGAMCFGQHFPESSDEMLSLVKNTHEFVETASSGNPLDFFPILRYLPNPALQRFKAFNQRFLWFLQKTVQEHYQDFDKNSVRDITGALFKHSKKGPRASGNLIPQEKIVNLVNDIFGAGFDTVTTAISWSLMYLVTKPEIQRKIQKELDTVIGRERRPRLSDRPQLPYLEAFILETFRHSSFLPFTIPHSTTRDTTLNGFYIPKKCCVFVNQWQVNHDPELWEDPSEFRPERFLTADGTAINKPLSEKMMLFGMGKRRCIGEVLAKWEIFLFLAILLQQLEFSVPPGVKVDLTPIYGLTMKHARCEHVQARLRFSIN
Assay: Inhibition of human CYP1A2 by fluorescence assay
Type: ADME
Conditions: not given
Summary of the method: as §1

Structure (SMILES) | IC50 [nM]
Clc1ccc([C@@]2(COC3CCC3)[C@@H]3CNC[C@@H]32)cc1Cl | > 10000
Clc1ccc([C@@]2(COCC3CC3)[C@@H]3CNC[C@@H]32)cc1Cl | > 10000
COC[C@H]1[C@@H]2CNC[C@@]21c1ccc(Cl)c(Cl)c1 (relative stereo) | > 6000

System: not listed separately
Assay: Blood clearance in rat
Type: ADME, organism-based
Conditions: not given

Structure (SMILES) | clearance [mL/min/kg]
COC[C@H]1[C@@H]2CNC[C@@]21c1ccc(Cl)c(Cl)c1 (relative stereo) | 16

Molecular target: T4, Sodium-dependent noradrenaline transporter (Homo sapiens, UniProt P23975)
T4 sequence (P23975 whole entry): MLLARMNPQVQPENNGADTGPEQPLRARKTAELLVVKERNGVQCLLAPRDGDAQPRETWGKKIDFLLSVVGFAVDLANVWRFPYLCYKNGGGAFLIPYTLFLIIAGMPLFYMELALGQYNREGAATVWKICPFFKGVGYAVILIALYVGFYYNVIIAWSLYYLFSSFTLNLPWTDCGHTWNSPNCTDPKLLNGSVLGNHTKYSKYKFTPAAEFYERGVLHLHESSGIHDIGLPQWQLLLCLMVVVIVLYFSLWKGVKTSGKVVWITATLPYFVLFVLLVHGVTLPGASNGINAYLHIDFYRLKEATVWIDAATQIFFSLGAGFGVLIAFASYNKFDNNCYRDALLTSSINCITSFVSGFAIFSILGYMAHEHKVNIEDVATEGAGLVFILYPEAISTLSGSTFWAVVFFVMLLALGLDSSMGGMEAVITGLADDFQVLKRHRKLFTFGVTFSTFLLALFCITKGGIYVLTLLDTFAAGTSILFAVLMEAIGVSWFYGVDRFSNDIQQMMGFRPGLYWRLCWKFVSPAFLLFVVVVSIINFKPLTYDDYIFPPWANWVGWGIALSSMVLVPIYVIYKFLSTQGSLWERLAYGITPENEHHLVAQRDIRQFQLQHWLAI
Assay: Displacement of [3H]nisoxetine from human recombinant NET expressed in BacMam virus-transduced cells by scintillation proximity assay
Type: cell-based
Conditions: not given
Summary of the method: (§4)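 BacMam-transduced membranes in SPA format. SERT: 1 mg/mL beads, 6 μg/mL membranes, 3 nM [3H]citalopram. NET: 2 mg/mL beads, 40 μg/mL membranes, 10 nM [3H]nisoxetine. Incubated overnight at room temperature; pKi from pIC50 by Cheng-Prusoff.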

Structure (SMILES) | Ki [nM]
Clc1ccc([C@@]2(COC3CCC3)[C@@H]3CNC[C@@H]32)cc1Cl | 2.51
Clc1ccc([C@@]2(COCC3CC3)[C@@H]3CNC[C@@H]32)cc1Cl | 7.94
COC[C@H]1[C@@H]2CNC[C@@]21c1ccc(Cl)c(Cl)c1 (relative stereo) | 1.74

Molecular target: T4, Sodium-dependent noradrenaline transporter
Assay: Displacement of [N-methyl-3H]nisoxetine from human recombinant NET expressed in LLCPK cells by liquid scintillation counting
Type: cell-based
Conditions: not given
Summary of the method: as §3

Structure (SMILES) | Ki [nM]
COC[C@H]1[C@@H]2CNC[C@@]21c1ccc(Cl)c(Cl)c1 (relative stereo) | 4.57

Molecular target: T2, Sodium-dependent serotonin transporter
Assay: Displacement of [3H]citalopram from human recombinant SERT expressed in BacMam virus-transduced cells by scintillation proximity assay
Type: cell-based
Conditions: not given
Summary of the method: as §4

Structure (SMILES) | Ki [nM]
Clc1ccc([C@@]2(COC3CCC3)[C@@H]3CNC[C@@H]32)cc1Cl | 0.398
Clc1ccc([C@@]2(COCC3CC3)[C@@H]3CNC[C@@H]32)cc1Cl | 0.631
COC[C@H]1[C@@H]2CNC[C@@]21c1ccc(Cl)c(Cl)c1 (relative stereo) | 0.759

Molecular target: Cytochrome P450 3A4 (Homo sapiens, UniProt P08684)
Sequence (P08684 whole entry): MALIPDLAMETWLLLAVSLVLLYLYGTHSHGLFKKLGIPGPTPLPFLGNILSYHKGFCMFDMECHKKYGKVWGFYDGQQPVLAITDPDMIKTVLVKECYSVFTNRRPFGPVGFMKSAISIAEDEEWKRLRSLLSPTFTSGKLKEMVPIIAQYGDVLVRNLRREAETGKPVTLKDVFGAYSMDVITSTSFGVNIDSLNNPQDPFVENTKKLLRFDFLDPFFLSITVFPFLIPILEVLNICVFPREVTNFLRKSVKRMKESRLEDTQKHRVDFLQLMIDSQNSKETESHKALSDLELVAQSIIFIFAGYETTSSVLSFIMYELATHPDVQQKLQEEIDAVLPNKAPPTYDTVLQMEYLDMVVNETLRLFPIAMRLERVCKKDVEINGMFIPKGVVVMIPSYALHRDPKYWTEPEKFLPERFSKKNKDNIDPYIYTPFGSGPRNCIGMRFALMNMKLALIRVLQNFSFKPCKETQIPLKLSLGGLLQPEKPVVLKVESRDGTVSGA
Assay: Inhibition of human CYP3A4 by fluorescence assay
Conditions: not given

Structure (SMILES) | IC50 [nM]
Clc1ccc([C@@]2(COC3CCC3)[C@@H]3CNC[C@@H]32)cc1Cl | 3000
COC[C@H]1[C@@H]2CNC[C@@]21c1ccc(Cl)c(Cl)c1 (relative stereo) | > 6000

System: not listed separately
Assay: Fraction unbound in rat brain
Type: ADME, tissue-based
Conditions: brain

Structure (SMILES) | fraction unbound
COC[C@H]1[C@@H]2CNC[C@@]21c1ccc(Cl)c(Cl)c1 (relative stereo) | 0.027
